# What was measured:
# [1] = test system: Human immunodeficiency virus 1; test: Selectivity ratio of EC50 for Human immunodeficiency virus 1 3B clinical isolate harboring L10I/K20R/M36I/G48V/ I62V/A71V/V82A/I93L protease mutant to EC50 for wild type Human immunodeficiency virus 1 3B; format: functional
# [2] = test system: Human immunodeficiency virus 1; test: Selectivity ratio of EC50 for Human immunodeficiency virus 1 3B clinical isolate harboring L10I/I13V/M46I/I50V/L63P/L76V protease mutant to EC50 for wild type Human immunodeficiency virus 1 3B; format: functional
# [3] = test system: Human immunodeficiency virus 1; test: Selectivity ratio of EC50 for Human immunodeficiency virus 1 3B clinical isolate harboring L10I/M46I/I64V/I84V/L90M/I93L protease mutant to EC50 for wild type Human immunodeficiency virus 1 3B; format: functional
# [4] = test system: Human immunodeficiency virus 1; test: Antiviral activity against Human immunodeficiency virus 1 3B clinical isolate harboring L10I/K20R/M36I/G48V/ I62V/A71V/V82A/I93L protease mutant infected in human MT4 cells assessed as inhibition of viral replication; format: functional, organism-based
# Method in brief: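 Each assay run in quadruplicate. Values are averages of at least two independent experiments, typically three to four. Cytotoxicity (CC50) was measured in parallel in MT4 cells.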
# [5] = test system: Human immunodeficiency virus 1; test: Antiviral activity against Human immunodeficiency virus 1 3B clinical isolate harboring L10I/M46I/I64V/I84V/L90M/I93L protease mutant infected in human MT4 cells assessed as inhibition of viral replication; format: functional, organism-based
# Method in brief: (§1)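 Inhibition of replication in MT4 cells infected with protease-mutant HIV-1 clinical isolates, reported as EC50. Each assay run in quadruplicate. Values are averages of at least two independent experiments, typically three to four. Cytotoxicity (CC50) was measured in parallel in MT4 cells.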
# [6] = Cytotoxicity against human MT4 cells; format: cell-based
# [7] = test system: Human immunodeficiency virus 1; test: Antiviral activity against wild type Human immunodeficiency virus 1 3B infected in human MT4 cells assessed as inhibition of viral replication in presence of 50% human serum
# [8] = Drug metabolism in human liver microsomes at 1 uM after 15 mins; format: ADME, Microsome; conditions: read-out: Drug metabolism
# Method in brief: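 Human liver microsome incubation at 37 °C for 15 min with compound at 1 µM; turnover expressed as percent of compound metabolized.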
# [9] = Plasma clearance in rat at 2 mg/kg, iv; format: ADME, organism-based; set-up: dose 2 mg/kg, route intravenous
# Method in brief: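 Single intravenous dose of 2 mg/kg in rats. The formulation is typically 1 mg/mL in PEG400/ethanol/saline (70/20/10). Clearance values are averages from two or three animals. High is >3 L/h/kg (>70% liver blood flow) and low is <1.3 L/h/kg (<30%).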
# [10] = test system: Human immunodeficiency virus 1; test: Antiviral activity against wild type Human immunodeficiency virus 1 3B infected in human MT4 cells assessed as inhibition of viral replication; format: functional, organism-based
# Method in brief: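 EC50 values are averages of at least two independent experiments (typically three to four), each run in quadruplicate. For the serum-shifted line, the same antiviral assay includes 50% human serum, used as a functional measure of plasma protein binding.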
# [11] = Aqueous solubility of the compound in crystalline polymorphic form; format: physicochemical
# [12] = Bioavailability in rat at 50 mg/mL formulated with 25 mg/mL of poloxamer 338 and sucrose in water administered intramuscularly measured after 1 month; format: ADME, organism-based; conditions: in vivo, im
# Method in brief: (§2)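 Nanosuspension depot given by a single intramuscular injection in rats. Blood is sampled at regular intervals over two months. Absolute bioavailability is assessed after 1 month of sampling as ((AUC_IM × dose_IV)/(AUC_IV × dose_IM)) × 100, relative to intravenous dosing.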
# [13] = Bioavailability in rat at 50 mg/mL formulated with Vit-E TPGS, DSPG and sucrose in water administered intramuscularly measured after 1 month; format: ADME, organism-based; conditions: in vivo, im; method in brief: as §2
# [14] = Bioavailability in rat at 100 mg/mL formulated with polysorbate 20 and NaCl in water administered intramuscularly measured after 1 month; format: ADME, organism-based; conditions: in vivo, im; method in brief: as §2
# [15] = test system: Human immunodeficiency virus 1; test: Antiviral activity against Human immunodeficiency virus 1 3B clinical isolate harboring L10I/I13V/M46I/I50V/L63P/L76V protease mutant infected in human MT4 cells assessed as inhibition of viral replication; format: functional, organism-based; method in brief: as §1
Structure (SMILES),EC50 [7] [nM],"metabolised at 0.25 h, 1 µM [8] [%]",clearance [9] [mL/min/kg],EC50 [10] [nM],Ratio EC50 [1],Ratio EC50 [2],Ratio EC50 [3],EC50 [4] [nM],EC50 [5] [nM],CC50 [6] [µM],solubility [11] [µg/mL],bioavailability at 1 month [12] [%],bioavailability at 1 month [13] [%],bioavailability at 1 month [14] [%],EC50 [15] [nM]
CC(C)CN(C[C@@H](O)[C@H](Cc1ccccc1)NC(=O)O[C@H]1CO[C@H]2OCC[C@H]21)S(=O)(=O)c1ccc(N)cc1,17,,,,<1,8,2,2.4,12,> 10,,,,,
COC(=O)N[C@H](C(=O)N[C@@H](Cc1ccc(-c2ccc(OC)nc2)cc1)[C@@H](O)C[C@@H](Cc1ccccc1F)C(=O)N[C@H]1c2cccc(F)c2OC[C@H]1O)C(C)(C)C,6.9,98,88.3,2.8,,,,,,> 10,,,,,
COC(=O)N[C@H](C(=O)N[C@@H](Cc1ccc(-c2ccc(OC)nc2)cc1)[C@@H](O)C[C@@H](Cc1ccccc1F)C(=O)N[C@H]1c2cc(F)cc(Cl)c2OC[C@H]1O)C(C)(C)C,8.4,8,31.7,2.6,,,,,,> 10,,,,,
COC(=O)N[C@H](C(=O)N[C@@H](Cc1ccc(-c2ccc(N(C)C)nc2)cc1)[C@@H](O)C[C@@H](Cc1ccccc1F)C(=O)N[C@H]1c2cc(F)cc(Cl)c2OC[C@H]1O)C(C)(C)C,6,22,13.3,1.7,<1,<1,<1,0.8,1.3,> 10,< 100,5,12,3,0.9
COC(=O)N[C@H](C(=O)N[C@@H](Cc1ccc(-c2ccc(OC)nc2)cc1)[C@@H](O)C[C@@H](Cc1ccccc1F)C(=O)N[C@H]1c2cc(Cl)cc(F)c2OC[C@H]1O)C(C)(C)C,16,23,,4.1,,,,,,> 10,,,,,
COC(=O)N[C@H](C(=O)N[C@@H](Cc1ccc(-c2ccc(OC)nc2)cc1)[C@@H](O)C[C@@H](Cc1ccccc1F)C(=O)N[C@H]1c2cc(C)cc(F)c2OC[C@H]1O)C(C)(C)C,9.8,48,83.3,2.8,,,,,,> 10,,,,,
COC(=O)N[C@H](C(=O)N[C@@H](Cc1ccc(-c2ccc(OC)nc2)cc1)[C@@H](O)C[C@@H](Cc1ccccc1F)C(=O)N[C@H]1c2cc(F)cc(C)c2OC[C@H]1O)C(C)(C)C,6.8,17,26.7,1.8,<1,2,3,1.5,5.4,> 10,,,,,3.3
COC(=O)N[C@H](C(=O)N[C@@H](Cc1ccccc1)[C@@H](O)C[C@@H](Cc1ccccc1)C(=O)N[C@H]1c2ccccc2OC[C@H]1O)C(C)(C)C,19,99,66.7,10,<1,<1,2,7,19,> 10,,,,,6
COC(=O)N[C@H](C(=O)N[C@@H](Cc1ccc(-c2ccc(OC)nc2)cc1)[C@@H](O)C[C@@H](Cc1ccccc1F)C(=O)N[C@H]1c2ccccc2OC[C@H]1O)C(C)(C)C,6.6,72,96.7,2.5,,,,,,> 10,,,,,
COC(=O)N[C@H](C(=O)N[C@@H](Cc1ccc(-c2ccc(OC)nc2)cc1)[C@@H](O)C[C@@H](Cc1ccccc1F)C(=O)N[C@H]1c2cc(Cl)ccc2OC[C@H]1O)C(C)(C)C,14,23,7.83,2.7,,,,,,> 10,,,,,
COC(=O)N[C@H](C(=O)N[C@@H](Cc1ccc(-c2ccc(OC)nc2)cc1)[C@@H](O)C[C@@H](Cc1ccccc1Cl)C(=O)N[C@H]1c2cc(Cl)ccc2OC[C@H]1O)C(C)(C)C,13,5,23.3,3.9,,,,,,> 10,,,,,
COC(=O)N[C@H](C(=O)N[C@@H](Cc1ccc(-c2ccc(OC)nc2)cc1)[C@@H](O)C[C@@H](Cc1cccc(OC(F)(F)F)c1)C(=O)N[C@H]1c2cc(Cl)ccc2OC[C@H]1O)C(C)(C)C,24,0,,4.2,,,,,,> 10,,,,,
COC(=O)N[C@H](C(=O)N[C@@H](Cc1ccccc1)[C@@H](O)CN(Cc1ccc(-c2ccccn2)cc1)NC(=O)[C@@H](NC(=O)OC)C(C)(C)C)C(C)(C)C [ATAZANAVIR],13,,,6.8,9,<1,8,,57,> 10,,,,,
Cc1cccc(C)c1OCC(=O)N[C@@H](Cc1ccccc1)[C@@H](O)C[C@H](Cc1ccccc1)NC(=O)[C@H](C(C)C)N1CCCNC1=O [LOPINAVIR],,,,13,,,,,,> 10,,,,,

# The next lines start with results.
EC50 [7] [nM],"metabolised at 0.25 h, 1 µM [8] [%]",clearance [9] [mL/min/kg],EC50 [10] [nM],Structure (SMILES),Ratio EC50 [1],Ratio EC50 [2],Ratio EC50 [3],EC50 [4] [nM],EC50 [5] [nM],CC50 [6] [µM],solubility [11] [µg/mL],bioavailability at 1 month [12] [%],bioavailability at 1 month [13] [%],bioavailability at 1 month [14] [%],EC50 [15] [nM]
7.7,63,46.7,0.9,COC(=O)N[C@H](C(=O)N[C@@H](Cc1ccc(-c2ccc(OC)nc2)cc1)[C@@H](O)C[C@@H](Cc1ccccc1F)C(=O)N[C@H]1c2cc(C)ccc2OC[C@H]1O)C(C)(C)C,,,,,,> 10,,,,,
3.3,99,78.3,1.1,COC(=O)N[C@H](C(=O)N[C@@H](Cc1ccc(-c2ccc(OC)nc2)cc1)[C@@H](O)C[C@@H](Cc1ccccc1F)C(=O)N[C@H]1[C@H](C)CC[C@H]1O)C(C)(C)C,,,,,,> 10,,,,,
5.9,99,86.7,1.8,COC(=O)N[C@H](C(=O)N[C@@H](Cc1ccc(-c2ccc(OC)nc2)cc1)[C@@H](O)C[C@@H](Cc1ccccc1F)C(=O)N[C@H]1CCCC[C@H]1O)C(C)(C)C,,,,,,> 10,,,,,
4.9,99,93.3,1.1,COC(=O)N[C@H](C(=O)N[C@@H](Cc1ccc(-c2ccc(N(C)C)nc2)cc1)[C@@H](O)C[C@@H](Cc1ccccc1F)C(=O)N[C@H]1[C@H](C)CCC[C@H]1O)C(C)(C)C,,,,,,> 10,,,,,
7.1,99,70,1.1,COC(=O)N[C@H](C(=O)N[C@@H](Cc1ccc(-c2ccc(OC)nc2)cc1)[C@@H](O)C[C@@H](Cc1ccccc1Cl)C(=O)N[C@H]1[C@H](C)CCC[C@H]1O)C(C)(C)C,,,,,,> 10,,,,,
3.2,94,90,0.9,COC(=O)N[C@H](C(=O)N[C@@H](Cc1ccc(-c2ccc(OC)nc2)cc1)[C@@H](O)C[C@@H](Cc1cccc(OC(F)(F)F)c1)C(=O)N[C@H]1[C@H](C)CCC[C@H]1O)C(C)(C)C,,,,,,> 10,,,,,
5.3,47,65,2.4,COC(=O)N[C@H](C(=O)N[C@@H](Cc1ccc(-c2ccc(OC)nc2)cc1)[C@@H](O)C[C@@H](Cc1ccccc1F)C(=O)N[C@H]1c2cccc(Cl)c2OC[C@H]1O)C(C)(C)C,,,,,,> 10,,,,,
5.8,48,35,1.2,COC(=O)N[C@H](C(=O)N[C@@H](Cc1ccc(-c2ccc(OC)nc2)cc1)[C@@H](O)C[C@@H](Cc1ccccc1F)C(=O)N[C@H]1c2cc(F)ccc2OC[C@H]1O)C(C)(C)C,,,,,,> 10,,,,,
